Measured values: ChEMBL document CHEMBL1671728, “Short cationic antimicrobial peptides interact with ATP” (2010)
In brackets after ≈: the same amount, converted by molar mass. Activity calls are given as the source filed them. The rule behind the calls is not given here. Square brackets hold non-standard residues; d marks the D form. Peptide text beside a SMILES is read from it. Orn = NCCC[C@H](N)C(=O)O

Key:
Pseudomonas aeruginosa = test: Antimicrobial activity against Pseudomonas aeruginosa PAO1 H103; format: functional
[1] = target: Luciferin 4-monooxygenase (Photinus pyralis) (UniProt P08659); test: Inhibition of Photinus pyralis fire fly luciferase assessed as reduction in light production at 10 times MIC for Pseudomonas aeruginosa PAO1 H103 by ATP bioluminescence assay
Outline: (§1)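 Firefly luciferase kit mix (luciferin, MgSO4, DTT, EDTA, BSA, tricine) was combined with peptide at 1, 3 or 10× MIC against P. aeruginosa PAO1 H103. ATP (200 µM) was added to start the reaction and luminescence was read, with an ATP standard curve. Activity was scored by the lowest MIC multiple giving ≥75% loss of light.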

[2] = Inhibition of DnaK assessed as reduction in ATP turnover at MIC for Pseudomonas aeruginosa PAO1 H103 by ATPase assay
Outline: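 DnaK ATPase run in 20 mM HEPES pH 8, 10 mM Mg acetate, 100 mM NaCl with 200 µM [α-32P]ATP (~8 Ci/mmol) and peptide at 1× MIC (control without peptide), 37°C for 15 min. Stopped with EDTA/SDS and imaged by phosphorimager. Turnover was taken as the ADP fraction of total spots, corrected for no-protein background, mean of two independent assays.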

[3] = Inhibition of DNA polymerase assessed as reduction in PCR products at MIC for Pseudomonas aeruginosa PAO1 H103 by qPCR
[4] = target: Luciferin 4-monooxygenase (Photinus pyralis) (UniProt P08659); test: Inhibition of Photinus pyralis fire fly luciferase assessed as reduction in light production at 3 times MIC for Pseudomonas aeruginosa PAO1 H103 by ATP bioluminescence assay
Outline: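 Commercial ATP bioluminescence kit with lyophilized firefly luciferase, luciferin, MgSO4, DTT, EDTA, BSA and tricine buffer. An ATP standard curve was run. Peptide was premixed with the kit solution, and ATP (200 µM) was added to start the reaction. Luminescence was read. Peptides were tested at 1×, 3× and 10× their MIC against P. aeruginosa PAO1 H103. Scoring was ≥75% loss of light at 3× MIC.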

[5] = target: Luciferin 4-monooxygenase (Photinus pyralis) (UniProt P08659); test: Inhibition of Photinus pyralis fire fly luciferase assessed as reduction in light production at 1 times MIC for Pseudomonas aeruginosa PAO1 H103 by ATP bioluminescence assay; outline: as §1
[6] = Inhibition of DNA polymerase assessed as reduction in PCR products at 3 times MIC for Pseudomonas aeruginosa PAO1 H103 by qPCR

Chain of Luciferin 4-monooxygenase (Photinus pyralis) (P08659 whole entry): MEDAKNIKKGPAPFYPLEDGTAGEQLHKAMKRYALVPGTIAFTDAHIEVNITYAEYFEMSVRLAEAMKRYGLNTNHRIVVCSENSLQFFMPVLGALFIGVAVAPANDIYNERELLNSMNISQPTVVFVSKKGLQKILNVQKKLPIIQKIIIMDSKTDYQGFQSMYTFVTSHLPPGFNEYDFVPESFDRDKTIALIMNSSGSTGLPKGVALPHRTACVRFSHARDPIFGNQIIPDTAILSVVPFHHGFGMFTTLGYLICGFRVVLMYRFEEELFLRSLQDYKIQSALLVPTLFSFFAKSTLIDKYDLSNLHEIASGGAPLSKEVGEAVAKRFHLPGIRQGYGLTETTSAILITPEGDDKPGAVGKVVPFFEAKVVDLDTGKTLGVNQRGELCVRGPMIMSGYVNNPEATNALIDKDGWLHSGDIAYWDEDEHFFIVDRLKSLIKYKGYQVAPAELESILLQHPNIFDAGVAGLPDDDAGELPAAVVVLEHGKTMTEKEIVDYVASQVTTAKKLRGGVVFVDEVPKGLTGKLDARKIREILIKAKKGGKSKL

Compound | MIC (Pseudomonas aeruginosa) | inhibition [1] | inhibition [2] | inhibition [3] | inhibition [4] | inhibition [5] | inhibition [6]
CC[C@H](C)[C@H](NC(=O)CNC(=O)[C@@H](NC(=O)[C@H](CCCCN)NC(=O)[C@H](CCCCN)NC(=O)[C@H](Cc1ccccc1)NC(=O)[C@H](CC(C)C)NC(=O)[C@H](CCCCN)NC(=O)[C@H](Cc1c[nH]c2ccccc12)NC(=O)[C@@H](N)CCCCN)[C@@H](C)CC)C(=O)NCC(=O)N[C@@H](C)C(=O)N[C@H](C(=O)N[C@@H](CC(C)C)C(=O)N[C@@H](CCCCN)C(=O)N[C@H](C(=O)N[C@@H](CC(C)C)C(=O)N[C@H](C(=O)N[C@H](C(=O)NCC(=O)N[C@@H](CC(C)C)C(=O)N1CCC[C@H]1C(=O)N[C@@H](C)C(=O)N[C@@H](CC(C)C)C(=O)N[C@H](C(=O)N[C@@H](CO)C(=O)O)[C@@H](C)CC)[C@@H](C)O)[C@@H](C)O)C(C)C)C(C)C | 2 µg/mL (≈ 0.715 µM) | inactive |  |  |  |  | 
CC[C@H](C)[C@H](NC(=O)[C@H](CC(C)C)NC(=O)[C@H](C)NC(=O)[C@@H]1CCCN1C(=O)[C@H](CC(C)C)NC(=O)CNC(=O)[C@@H](NC(=O)[C@@H](NC(=O)[C@H](CC(C)C)NC(=O)[C@@H](NC(=O)[C@H](CCCCN)NC(=O)[C@H](CCCCN)NC(=O)[C@@H](NC(=O)[C@H](C)NC(=O)[C@@H](NC(=O)[C@@H](NC(=O)[C@H](CC(C)C)NC(=O)[C@H](CCCCN)NC(=O)[C@H](CCCCN)NC(=O)[C@@H](NC(=O)[C@H](Cc1ccccc1)NC(=O)[C@H](CO)NC(=O)[C@H](CCCCN)NC(=O)[C@H](Cc1c[nH]c2ccccc12)NC(=O)[C@@H](N)CCCCN)[C@@H](C)CC)[C@@H](C)O)[C@@H](C)O)C(C)C)C(C)C)[C@@H](C)O)[C@@H](C)O)C(=O)N[C@@H](CO)C(=O)O | 2 µg/mL (≈ 0.696 µM) | inactive | inactive | inactive |  |  | 
CC(C)C[C@@H]1NC(=O)[C@H](CCCN)NC(=O)[C@H](C(C)C)NC(=O)[C@@H]2CCCN2C(=O)[C@@H](Cc2ccccc2)NC(=O)[C@H](CC(C)C)NC(=O)[C@H](CCCN)NC(=O)[C@H](C(C)C)NC(=O)[C@@H]2CCCN2C(=O)[C@@H](Cc2ccccc2)NC1=O [GRAMICIDIN S] (cyclo(L[dF]PV[Orn]L[dF]PV[Orn])) | 0.2 µg/mL (≈ 0.175 µM) | inactive |  | inactive |  |  | 
CC(C)[C@H](NC(=O)[C@H](CCCNC(=N)N)NC(=O)[C@H](Cc1ccccc1)NC(=O)[C@H](CS)NC(=O)[C@H](Cc1c[nH]c2ccccc12)NC(=O)[C@H](CCCNC(=N)N)NC(=O)[C@@H](N)CCCNC(=N)N)C(=O)N[C@@H](CS)C(=O)N[C@@H](Cc1ccc(O)cc1)C(=O)N[C@@H](CCCNC(=N)N)C(=O)NCC(=O)N[C@@H](Cc1ccccc1)C(=O)N[C@@H](CS)C(=O)N[C@@H](Cc1ccc(O)cc1)C(=O)N[C@@H](CCCNC(=N)N)C(=O)N[C@@H](CCCCN)C(=O)N[C@@H](CS)C(=O)N[C@@H](CCCNC(=N)N)C(N)=O [POLYPHEMUSIN I] (H-RRWCFRVCYRGFCYRKCR-NH2) | 2 µg/mL (≈ 0.814 µM) | > 75% |  |  |  |  | 
GENTAMICIN | 25 µg/mL | inactive |  |  |  |  | 
H-KWKSFIKKLTSAAKKVVTTAKPLISS-OH | 2 µg/mL | inactive |  |  |  |  | 
H-KWKSFLKTFKSAVKTVLHTALKAISS-OH | 2 µg/mL | inactive | inactive | inactive |  |  | 
H-KWKSFLRTFKSPVRTVFHTALKPISS-OH | 16 µg/mL | inactive |  |  |  |  | 
H-KWKSFLRTLKSPAKTVFHTALKAISS-OH | 16 µg/mL | inactive |  |  |  |  | 
H-RAVAVIIRLRRV-NH2 | 33 µg/mL |  |  |  | > 75% |  | 
H-RLARIVPIRVAR-NH2 | > 250 µg/mL | inactive |  |  |  |  | 
H-RLARIVVIRVAR-NH2 | 50 µg/mL |  | Active | Active | > 75% |  | 
H-RLWRIVVIRVAR-NH2 | 8 µg/mL |  | Active |  |  | 75% | Active
H-RRAAVVLIVIRR-NH2 | 7 µg/mL |  |  |  | > 75% |  | 
H-RRWKIVVIRWRR-NH2 | 2 µg/mL |  | Active | Active |  | 75% | 
H-RRWRIVVIRVRR-NH2 | 2 µg/mL |  |  |  |  | 75% | 
H-VRLRIRVAVIRA-NH2 | 10 µg/mL | > 75% |  |  |  |  | 
POLYMYXIN B | 0.5 µg/mL |  | inactive | inactive |  |  | 
